This note sets out measurements from ChEMBL document CHEMBL4028901, “Novel Antitubercular 6-Dialkylaminopyrimidine Carboxamides from Phenotypic Whole-Cell High Throughput Screening of a SoftFocus Library: Structure-Activity Relationship and Target Identification Studies” (J Med Chem, 2017).

≈ marks a conversion by molar mass, not a printed value. Calls of active or inactive are those of the source. The calls are words filed in the database; no cut-off is given here.

Assay [1] in a line: Binding affinity to Mycobacterium bovis BCG Rv3768. Details: species or system Mycobacterium tuberculosis variant bovis BCG. The settings on record: read-out: Kd(app).
A short description of assay [2]: Binding affinity to Mycobacterium bovis BCG Rv3169. Details: species or system Mycobacterium tuberculosis variant bovis BCG. The settings on record: read-out: Kd(app).
Assay [3] deals with Mycobacterium tuberculosis variant bovis BCG. The assay can be described thus: Binding affinity to Mycobacterium bovis BCG Rv3768 using sepharose beads derivatized with 6-((3-aminopropyl)(benzyl)amino)-N-(4-(4-methylpiperazin-1-yl)phenyl)pyrimidine-4-carboxamide by LC-MS/MS based chemoproteomics assay. A digest of the protocol:
(§1)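 BCG lysate (0.25 mg) pre-incubated with compound or DMSO, then bound to probe-derivatized sepharose beads (0.04 mM) for 1 h at 4 °C. Six compound concentrations used, top 30 μM with 1:4 steps. Includes vehicle duplicates and rebinding duplicates to measure depletion. Bound proteins eluted and quantified by TMT LC-MS/MS. Apparent Kd corrected for depletion by the beads.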

Assay [4] has the same test system. The assay can be described thus: Binding affinity to Mycobacterium bovis BCG Rv3169 using sepharose beads derivatized with 6-((3-aminopropyl)(benzyl)amino)-N-(4-(4-methylpiperazin-1-yl)phenyl)pyrimidine-4-carboxamide by LC-MS/MS based chemoproteomics assay. A digest of the protocol:
as §1

Assay [5] has as its system Mycobacterium tuberculosis. Description: Antibacterial activity against GFP-fused Mycobacterium tuberculosis H37RvMA expressing QcrB mutant grown in 7H9/GLU/ADC medium measured on day 7 and day 14 post inoculation by fluorescence plate reader assay. Type of assay: functional. A digest of the protocol: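 Mtb::gfp strains (H37RvMa::pMSP12GFP background), two-fold dilutions 20–0.039 µM in 7H9 with Tween-80, glycerol and ADC, or in GAST-Fe pH 6.6, at 5% final DMSO. Cultures grown to OD600 ~0.6 and diluted 1:500 (7H9) or 1:100 (GAST/Fe). […] Data normalised to rifampicin and DMSO controls; MIC90 taken from dose-response curves.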

As to `CN1CCN(c2ccc(NC(=O)c3cc(N(C)Cc4ccc(C(F)(F)F)cc4)ncn3)cc2)CC1`, the figures for the Kd in assay [1] and in assay [2] were 2100 to 3800 nM and 610 to 690 nM, respectively. In addition, the outcome in assay [3] and in assay [4] was Active.

The compound `COc1ccc(NC(=O)c2cc(N(C)Cc3ccccc3)ncn2)cc1` showed an MIC99 in assay [5] of 20 µM (≈ 6.97 µg/mL). In other words, the double-digit micromolar range.

`O=C(Nc1ccccc1)c1ccc(=O)n(Cc2ccc(F)cc2)c1`: the result in assay [3] and in assay [4] was inactive.
